The record followed here is ChEMBL document CHEMBL4020839, “Class I HDAC Inhibitors Display Different Antitumor Mechanism in Leukemia and Prostatic Cancer Cells Depending on Their p53 Status” (J Med Chem, 2018).

Calls of active or inactive are those of the source. The rule behind the calls is not given here.

For assay [1], the target named is T1, Histone deacetylase 2 (Homo sapiens, UniProt Q92769). The settings on record: 0.25 to 2 uM.
Assay [2] relates to PC-3. The assay is described as follows: Downregulation of HDAC1 protein expression in human PC3 cells at 1 to 2 uM after 24 hrs by Western blot method. The format is functional, cell-based. Summed up: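 MV4-11 (1,500,000/well) or PC-3 (300,000/well) grown 12 h, then treated 24 h at 1 and 2 μM, with 5 μM SAHA as reference. RIPA lysis, sonication and centrifugation, BCA normalization. NuPAGE 4–12% Bis-Tris gel in MES, transfer, primary antibodies 1/1000 overnight at 4 °C. Actin as loading control.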

The target of a further assay is T2, Histone deacetylase 7 (Homo sapiens, UniProt Q8WUI4).
T2 sequence (Q8WUI4 whole entry): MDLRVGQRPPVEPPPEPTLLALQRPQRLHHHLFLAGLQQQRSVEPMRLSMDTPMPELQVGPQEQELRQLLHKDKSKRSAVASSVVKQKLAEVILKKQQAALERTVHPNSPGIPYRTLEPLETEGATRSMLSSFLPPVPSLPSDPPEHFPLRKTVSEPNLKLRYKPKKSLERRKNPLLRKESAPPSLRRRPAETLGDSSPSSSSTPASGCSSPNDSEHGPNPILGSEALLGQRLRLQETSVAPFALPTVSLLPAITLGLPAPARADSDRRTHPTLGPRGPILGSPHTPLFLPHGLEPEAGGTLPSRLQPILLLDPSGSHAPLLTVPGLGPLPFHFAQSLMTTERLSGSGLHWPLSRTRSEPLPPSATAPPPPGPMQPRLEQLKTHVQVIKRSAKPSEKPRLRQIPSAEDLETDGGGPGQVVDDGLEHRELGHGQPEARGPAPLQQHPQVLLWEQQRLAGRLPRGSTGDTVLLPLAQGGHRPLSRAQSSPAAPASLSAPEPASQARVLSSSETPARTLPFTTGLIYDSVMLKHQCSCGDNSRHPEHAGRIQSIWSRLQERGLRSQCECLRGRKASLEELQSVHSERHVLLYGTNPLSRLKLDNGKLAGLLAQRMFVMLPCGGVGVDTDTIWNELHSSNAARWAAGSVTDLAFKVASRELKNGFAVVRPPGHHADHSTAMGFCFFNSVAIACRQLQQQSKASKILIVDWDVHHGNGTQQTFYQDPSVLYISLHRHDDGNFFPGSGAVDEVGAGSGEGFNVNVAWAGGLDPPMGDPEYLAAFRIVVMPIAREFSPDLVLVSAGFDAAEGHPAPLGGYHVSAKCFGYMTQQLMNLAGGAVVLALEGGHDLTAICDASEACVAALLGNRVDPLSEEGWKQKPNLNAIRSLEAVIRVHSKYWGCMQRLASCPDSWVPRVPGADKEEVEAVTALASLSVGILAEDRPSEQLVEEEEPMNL
The assay is described as follows: Inhibition of recombinant human N-terminal GST-tagged HDAC7 (518-end residues) expressed in baculovirus expression system using Boc-Lys(trifluoroacetyl)-AMC as substrate preincubated for 1 hr followed by substrate addition measured after 2 hrs by fluorescence assay. The essentials: (§1)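 Recombinant HDAC incubated with serial compound dilutions at 30 °C for 1 h. Reaction run 2 h at 30 °C, stopped with developer containing trypsin and TSA. Fluorescence read after 30 min at 360/460 nm. Inhibition relative to control wells; IC50 from variable-slope fit.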

The next assay relates to MV4-11. The assay is described as follows: Cell cycle arrest in human MV4-11 cells assessed as accumulation at G1/S phase at 0.5 uM after 24 hrs by propidium iodide staining based flow cytometry. The format is functional. Background: A flow cytometer gives signals particle by particle.
Assay [3] deals with PC-3. In words: Antiproliferative activity against human PC3 cells assessed as cell viability at 2 uM after 48 hrs by CellTiter-Blue assay relative to control. It is filed as functional, cell-based. Summed up:
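MV4-11 and PC-3 cells treated with 10 or 2 μM (or 0 μM) and sampled at 24 and 48 h. Viable cells measured by CellTiter-Blue resorufin fluorescence, read as in the EC50 assay, which is proportional to viable cell number. Representative of n = 2 experiments.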

The target in assay [4] is Matrix metalloproteinase 2/9 (Homo sapiens) (UniProt P08253+P14780). In words: Inhibition of human MMP2/C-terminal hemopexin domain truncated MMP9 up to 50 uM preincubated for 10 to 15 mins followed by substrate addition measured after 2 hrs by fluorescence assay. The format is protein assay. Summed up: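 Gelatinase kit assay: compound (100 μM stock), MMP inhibitor (40 μM stock) or activation buffer combined with MMP-2/MMP-9 in activation buffer. After 10–15 min, substrate added and incubated at 37 °C for 2 h. Fluorescence read at 320/405 nm.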
Matrix metalloproteinase 2/9 (Homo sapiens), sequence (P08253 whole entry, looked up, the tested form may be a part): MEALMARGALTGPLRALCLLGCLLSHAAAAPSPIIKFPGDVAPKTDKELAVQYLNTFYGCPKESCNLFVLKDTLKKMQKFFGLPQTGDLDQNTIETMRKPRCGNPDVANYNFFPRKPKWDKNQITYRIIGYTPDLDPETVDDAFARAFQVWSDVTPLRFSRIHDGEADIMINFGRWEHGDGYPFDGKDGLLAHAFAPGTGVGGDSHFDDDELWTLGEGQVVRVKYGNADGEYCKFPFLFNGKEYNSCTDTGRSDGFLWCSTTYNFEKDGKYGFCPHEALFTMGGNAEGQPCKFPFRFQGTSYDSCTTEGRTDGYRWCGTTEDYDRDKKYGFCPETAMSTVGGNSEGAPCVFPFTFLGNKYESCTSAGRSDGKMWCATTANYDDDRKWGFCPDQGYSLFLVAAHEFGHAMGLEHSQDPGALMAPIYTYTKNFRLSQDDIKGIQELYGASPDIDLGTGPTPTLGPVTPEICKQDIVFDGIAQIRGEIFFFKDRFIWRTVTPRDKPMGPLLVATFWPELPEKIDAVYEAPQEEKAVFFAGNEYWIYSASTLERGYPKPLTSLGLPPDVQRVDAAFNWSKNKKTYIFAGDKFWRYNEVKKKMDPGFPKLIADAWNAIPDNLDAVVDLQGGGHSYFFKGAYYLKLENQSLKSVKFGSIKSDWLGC
Matrix metalloproteinase 2/9 (Homo sapiens), sequence (P14780 whole entry, looked up, the tested form may be a part): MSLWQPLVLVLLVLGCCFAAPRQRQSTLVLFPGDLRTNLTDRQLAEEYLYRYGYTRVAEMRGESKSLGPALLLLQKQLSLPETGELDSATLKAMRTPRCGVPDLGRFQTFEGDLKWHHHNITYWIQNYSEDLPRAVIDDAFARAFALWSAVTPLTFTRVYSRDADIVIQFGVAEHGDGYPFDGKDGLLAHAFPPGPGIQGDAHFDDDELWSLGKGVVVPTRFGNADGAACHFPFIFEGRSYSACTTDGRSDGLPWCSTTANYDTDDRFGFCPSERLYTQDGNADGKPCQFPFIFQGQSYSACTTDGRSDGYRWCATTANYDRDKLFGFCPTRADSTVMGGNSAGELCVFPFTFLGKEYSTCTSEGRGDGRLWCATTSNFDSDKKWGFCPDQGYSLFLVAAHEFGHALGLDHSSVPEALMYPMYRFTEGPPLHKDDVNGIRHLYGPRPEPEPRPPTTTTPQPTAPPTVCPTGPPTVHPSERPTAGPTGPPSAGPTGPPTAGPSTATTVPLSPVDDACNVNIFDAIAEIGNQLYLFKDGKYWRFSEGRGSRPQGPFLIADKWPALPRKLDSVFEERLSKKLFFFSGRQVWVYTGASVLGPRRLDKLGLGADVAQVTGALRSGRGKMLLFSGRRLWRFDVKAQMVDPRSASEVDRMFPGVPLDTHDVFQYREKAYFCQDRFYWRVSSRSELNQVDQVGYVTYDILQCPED

For assay [5], the target named is Histone deacetylase 3/Nuclear receptor corepressor 2 (HDAC3/NCoR2) (Homo sapiens, UniProt O15379). In words: Inhibition of full length recombinant human C-terminal His-tagged HDAC3/N-terminal GST-tagged NCOR2 co-expressed in baculovirus expression system using Boc-Lys(acetyl)-AMC as substrate preincubated for 1 hr followed by substrate addition measured after 2 hrs by fluorescence assay. Summed up:
as §1

Assay [6] deals with T1, Histone deacetylase 2. In words: Inhibition of full length recombinant human C-terminal FLAG/His-tagged HDAC2 expressed in baculovirus expression system using Boc-Lys(acetyl)-AMC as substrate preincubated for 1 hr followed by substrate addition measured after 2 hrs by fluorescence assay. Summed up: as §1
In a further assay the target is Histone deacetylase 5 (Homo sapiens, UniProt Q9UQL6). In words: Inhibition of recombinant human HDAC5 expressed in baculovirus expression system using Boc-Lys(trifluoroacetyl)-AMC as substrate preincubated for 1 hr followed by substrate addition measured after 2 hrs by fluorescence assay. Summed up: as §1
Histone deacetylase 5, sequence (Q9UQL6 whole entry): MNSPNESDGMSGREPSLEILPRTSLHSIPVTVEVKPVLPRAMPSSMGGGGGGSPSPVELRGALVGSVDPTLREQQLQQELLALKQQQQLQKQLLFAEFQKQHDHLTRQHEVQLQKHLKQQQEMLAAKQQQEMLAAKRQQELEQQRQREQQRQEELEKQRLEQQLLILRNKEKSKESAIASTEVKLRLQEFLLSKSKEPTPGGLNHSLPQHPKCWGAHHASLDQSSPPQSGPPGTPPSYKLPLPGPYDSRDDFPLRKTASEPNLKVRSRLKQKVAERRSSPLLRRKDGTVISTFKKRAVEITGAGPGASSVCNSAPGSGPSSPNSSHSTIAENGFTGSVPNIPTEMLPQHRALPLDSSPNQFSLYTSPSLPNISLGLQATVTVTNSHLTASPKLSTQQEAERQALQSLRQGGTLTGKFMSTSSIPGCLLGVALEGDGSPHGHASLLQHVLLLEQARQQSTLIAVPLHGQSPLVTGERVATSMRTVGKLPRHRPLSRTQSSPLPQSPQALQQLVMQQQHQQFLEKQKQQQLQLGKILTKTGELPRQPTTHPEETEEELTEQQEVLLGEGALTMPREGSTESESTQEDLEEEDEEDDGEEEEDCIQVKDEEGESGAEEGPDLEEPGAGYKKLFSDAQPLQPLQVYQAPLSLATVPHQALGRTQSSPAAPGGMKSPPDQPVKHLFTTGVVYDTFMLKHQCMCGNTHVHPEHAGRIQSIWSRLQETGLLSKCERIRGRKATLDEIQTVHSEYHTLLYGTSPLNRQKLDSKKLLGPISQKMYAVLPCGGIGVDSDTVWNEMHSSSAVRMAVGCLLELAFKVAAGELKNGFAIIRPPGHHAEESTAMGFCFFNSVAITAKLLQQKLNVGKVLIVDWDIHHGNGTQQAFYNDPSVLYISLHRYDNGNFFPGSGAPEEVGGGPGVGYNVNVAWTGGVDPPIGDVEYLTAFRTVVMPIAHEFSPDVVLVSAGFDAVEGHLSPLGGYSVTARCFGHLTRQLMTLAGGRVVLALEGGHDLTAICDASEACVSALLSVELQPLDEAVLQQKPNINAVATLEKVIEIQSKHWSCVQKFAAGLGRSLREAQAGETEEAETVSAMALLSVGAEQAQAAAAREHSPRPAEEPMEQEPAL

T1 sequence (Q92769 whole entry): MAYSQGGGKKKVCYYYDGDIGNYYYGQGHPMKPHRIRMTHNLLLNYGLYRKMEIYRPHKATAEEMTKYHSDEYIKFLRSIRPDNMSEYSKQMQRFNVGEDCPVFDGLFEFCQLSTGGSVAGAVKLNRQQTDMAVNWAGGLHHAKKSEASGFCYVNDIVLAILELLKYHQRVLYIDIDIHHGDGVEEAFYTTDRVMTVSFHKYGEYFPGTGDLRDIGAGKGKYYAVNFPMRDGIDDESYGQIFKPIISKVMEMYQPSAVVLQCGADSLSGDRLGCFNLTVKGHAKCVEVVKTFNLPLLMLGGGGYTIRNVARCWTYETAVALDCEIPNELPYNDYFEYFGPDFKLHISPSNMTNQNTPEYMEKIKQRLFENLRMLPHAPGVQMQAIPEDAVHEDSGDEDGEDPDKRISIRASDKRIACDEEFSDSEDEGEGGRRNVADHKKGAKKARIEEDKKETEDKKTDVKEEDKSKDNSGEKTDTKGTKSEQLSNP

A word on the IC50: it is the point on the concentration scale where inhibition reaches its midpoint. `CCCNNC(=O)c1ccc(NC(=O)[C@H](Cc2c[nH]c3ccccc23)NC(=O)c2ccc(OC)cc2)cc1`: the inhibition result on Histone deacetylase 2 [1] is “Active”. Besides, the outcome in the assay on PC-3 [2] and with PC-3 [3] was inactive. Also, the 50% inhibitory concentration (IC50) was more than 50 µM on Histone deacetylase 7, 0.00141 µM in assay [5], 0.028 µM at Histone deacetylase 2 [6] and more than 50 µM at Histone deacetylase 5. The outcome in the assay on MV4-11 was Active. Further, in [4], the inhibition result was “inactive”.
